Experimental data collected from several papers.
Each line is one published result; the experiments were not run side by side.
Target: Death-associated protein kinase 1 (DAPK1, Homo sapiens, UniProt P53355)

Nc1ncc(-c2nc(N3CCOCC3)nc(N3CCOCC3)n2)c(C(F)F)n1
remaining binding (binding; competition with immobilised ligand; 10 µM): 94%

COc1cc(Nc2ncc(F)c(Nc3ccc4c(n3)NC(=O)C(C)(C)O4)n2)cc(OC)c1OC
inhibition (binding; competition with immobilised ligand; 10 µM): 97%

CC(C)(C)c1cc(C=C(C#N)C#N)cc(Br)c1O
remaining activity (enzyme activity; inhibitor; 0.5 µM): 85.9%

Cn1cc(-c2cccc(N3CCc4c(sc5c4CC(C)(C)C5)C3=O)c2CO)cc(Nc2ccncn2)c1=O
inhibition (enzyme activity; inhibitor; 1 µM): 1%

Cc1nn(C)cc1-c1nc2c(N3CCN(Cc4ccc(Cl)cc4)CC3)c(Cl)cnc2[nH]1
remaining binding (binding; competition with immobilised ligand; 1 µM): 80%

Cn1cc(-c2cc(F)cc(N3CCn4c(cc5c4CCCC5)C3=O)c2CO)cc(Nc2ccc(N3CCN(C4COC4)CC3)cn2)c1=O
inhibition (enzyme activity; inhibitor; 0.1 µM): 8%

COc1ncccc1-c1cnn2ccc(N3CCN(C(=O)OC(C)C)CC3)nc12
remaining binding (binding; competition with immobilised ligand; 1 µM): 82%

Cn1cncc1[C@](O)(COc1ccc(C#N)cc1-c1ccc(OC(F)(F)F)cc1)c1ccc(C#N)cc1
remaining binding (cell-free assay; competition with immobilised ligand; 1 µM): 84%

O=c1[nH]c2ccccc2n1C1CCN(Cc2ccc(-c3[nH]c4cc5ncnc5cc4nc3-c3ccccc3)cc2)CC1
remaining signal (cell-free assay; 0.5 µM): 82.9%
